Calls of active or inactive are those of the source. No rule for the calls is given here.
What was measured:
[1] = test system: Escherichia coli; assay: Antibacterial activity against Escherichia coli DH5[alpha] at 100 uM after 23 hrs by broth dilution assay; type: functional, organism-based
Method in brief: (§1)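 Overnight LB culture of E. coli DH5α grown at 37 °C, diluted to OD600 0.1 in LB with 2.5 mM CaCl2; compound added from DMSO stock to final 50 or 100 µM. Incubated at 37 °C with absorbance at 595 nm followed over 23 h.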

[2] = test system: Yersinia pseudotuberculosis; assay: Antibacterial activity against Yersinia pseudotuberculosis expressing pIB102 at 100 uM after 23 hrs by broth dilution assay; type: functional, organism-based
Method in brief: (§2)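 Wild-type pIB102 grown overnight in LB at room temperature, diluted to OD600 = 0.1 in LB with 2.5 mM CaCl2. Compound added from DMSO stock to final 50 and 100 µM. Incubated at 37 °C with absorbance at 595 nm read over 23 h.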

[3] = test system: Yersinia pseudotuberculosis; assay: Antibacterial activity against Yersinia pseudotuberculosis expressing pIB102 at 50 uM after 23 hrs by broth dilution assay; type: functional, organism-based; method in brief: as §2
[4] = test system: Yersinia pseudotuberculosis YPIII; assay: Inhibition of T3S in Yersinia pseudotuberculosis YPIII expressing yopE-luxAB at 3.13 uM after 3 hrs by luciferase reporter gene assay
Method in brief: (§3)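 Strain YPIII pIB102 (yopE-luxAB) grown overnight at room temperature in BHI with 5 mM EGTA and 20 mM MgCl2 (calcium depletion), adjusted to OD600 0.088–0.095. Compound added from DMSO at 1.56–200 µM final (eight concentrations). Shaken 1 h at room temperature, then 2 h at 37 °C. Decanal added and light emission read immediately. Triplicates, repeated at least three times.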

[5] = test system: Yersinia pseudotuberculosis YPIII; assay: Inhibition of T3S in Yersinia pseudotuberculosis YPIII expressing yopE-luxAB at 6.25 uM after 3 hrs by luciferase reporter gene assay; method in brief: as §3
[6] = test system: Yersinia pseudotuberculosis YPIII; assay: Inhibition of T3S in Yersinia pseudotuberculosis YPIII expressing yopE-luxAB at 25 uM after 3 hrs by luciferase reporter gene assay; method in brief: as §3
[7] = test system: Yersinia pseudotuberculosis YPIII; assay: Inhibition of T3S in Yersinia pseudotuberculosis YPIII expressing yopE-luxAB at 1.56 uM after 3 hrs by luciferase reporter gene assay; method in brief: as §3
[8] = test system: Yersinia pseudotuberculosis YPIII; assay: Inhibition of T3S in Yersinia pseudotuberculosis YPIII expressing yopE-luxAB at 200 uM after 3 hrs by luciferase reporter gene assay; method in brief: as §3
[9] = test system: Yersinia pseudotuberculosis YPIII; assay: Inhibition of T3S in Yersinia pseudotuberculosis YPIII expressing yopE-luxAB at 50 uM after 3 hrs by luciferase reporter gene assay; method in brief: as §3
[10] = test system: Yersinia pseudotuberculosis YPIII; assay: Inhibition of T3S in Yersinia pseudotuberculosis YPIII expressing yopE-luxAB at 100 uM after 3 hrs by luciferase reporter gene assay; method in brief: as §3
[11] = test system: Escherichia coli; assay: Antibacterial activity against Escherichia coli DH5[alpha] at 50 uM after 23 hrs by broth dilution assay; type: functional, organism-based; method in brief: as §1
[12] = test system: Yersinia pseudotuberculosis YPIII; assay: Inhibition of T3S in Yersinia pseudotuberculosis YPIII expressing yopE-luxAB at 12.5 uM after 3 hrs by luciferase reporter gene assay; method in brief: as §3

COc1ccc(Br)c(C(=O)N/N=C/c2cc(C(C)(C)C)ccc2O)c1 was tested, and the Activity [1] was “inactive”, the Activity [2] was “inactive” and the Activity [3] was “inactive”. For the same compound, the inhibition [4] was 0%, the inhibition [5] was 6% and the inhibition [6] was 18%. The inhibition [7] was 3%, the inhibition [8] was 20% and the inhibition [9] was 33%. For the same compound, the inhibition [10] was 22%, the Activity [11] was “inactive” and the inhibition [12] was 26%.
For O=C(N/N=C/c1c(O)cc(O)cc1O)c1sc2ccccc2c1Cl, the Activity [1] was “inactive”, the Activity [2] was “inactive” and the Activity [3] was “inactive”. It also gave an inhibition [4] of 10%, an inhibition [5] of 21% and an inhibition [6] of 44%. The inhibition [7] was 2%, the inhibition [8] was 87% and the inhibition [9] was 70%. For the same compound, the inhibition [10] was 79%, the Activity [11] was “inactive” and the inhibition [12] was 33%.
COc1cc(C(=O)N/N=C/c2cc(Cl)cc(Cl)c2O)cc(OC)c1OC was tested, and the Activity [1] was “inactive”, the Activity [2] was “inactive” and the Activity [3] was “inactive”. It also gave an inhibition [4] of 13%, an inhibition [5] of 8% and an inhibition [6] of 18%. The inhibition [7] was -10%, the inhibition [8] was 40% and the inhibition [9] was 27%. For the same compound, the inhibition [10] was 29%, the Activity [11] was “inactive” and the inhibition [12] was 14%.
In the case of COc1cccc(/C=N/NC(=O)c2ccccc2[N+](=O)[O-])c1O, the Activity [1] was “inactive”, the Activity [2] was “inactive” and the Activity [3] was “inactive”. For the same compound, the inhibition [4] was 19%, the inhibition [5] was 14% and the inhibition [6] was 19%. The inhibition [7] was -5%, the inhibition [8] was 94% and the inhibition [9] was 32%. The inhibition [10] was 68%, the Activity [11] was “inactive” and the inhibition [12] was 12%.
For O=C(CC12CC3CC(CC(C3)C1)C2)N/N=C/c1ccc(Cl)cc1O, the Activity [1] was “inactive”, the Activity [2] was “inactive” and the Activity [3] was “inactive”. For the same compound, the inhibition [4] was 7%, the inhibition [5] was 18% and the inhibition [6] was 25%. The inhibition [7] was 0%, the inhibition [8] was 29% and the inhibition [9] was 32%. For the same compound, the inhibition [10] was 26%, the Activity [11] was “inactive” and the inhibition [12] was 19%.
For COc1cc(Br)cc(/C=N/NC(=O)CCc2ccc(O)cc2)c1O, the Activity [1] was “inactive”, the Activity [2] was “inactive” and the Activity [3] was “inactive”. For the same compound, the inhibition [4] was 3%, the inhibition [5] was 9% and the inhibition [6] was 18%. The inhibition [7] was -10%, the inhibition [8] was 52% and the inhibition [9] was 23%. For the same compound, the inhibition [10] was 36%, the Activity [11] was “inactive” and the inhibition [12] was 11%.
In the case of COc1cc(/C=N/NC(=O)c2cccc(C(F)(F)F)c2)c(O)c(OC)c1, the Activity [1] was “inactive”, the Activity [2] was “inactive” and the Activity [3] was “inactive”. For the same compound, the inhibition [4] was 10%, the inhibition [5] was 21% and the inhibition [6] was 39%. For the same compound, the inhibition [7] was -10%, the inhibition [8] was 75% and the inhibition [9] was 66%. The inhibition [10] was 74%, the Activity [11] was “inactive” and the inhibition [12] was 24%.
COc1ccc(/C=N/NC(=O)c2sc3ccccc3c2Cl)c(O)c1 was tested, and the Activity [1] was “inactive”, the Activity [2] was “inactive” and the Activity [3] was “inactive”. The inhibition [4] was -2%, the inhibition [5] was 10% and the inhibition [6] was 15%. The inhibition [7] was -2%, the inhibition [8] was 50% and the inhibition [9] was 27%. The inhibition [10] was 35%, the Activity [11] was “inactive” and the inhibition [12] was 12%.
For O=C(N/N=C/c1cc(F)cc(Cl)c1O)c1cc(Cl)cc(Cl)c1, the Activity [1] was “inactive”, the Activity [2] was “inactive” and the Activity [3] was “inactive”. For the same compound, the inhibition [4] was 4%, the inhibition [5] was 12% and the inhibition [6] was 11%. For the same compound, the inhibition [7] was -10%, the inhibition [8] was 13% and the inhibition [9] was 19%. The inhibition [10] was 24%, the Activity [11] was “inactive” and the inhibition [12] was 10%.

Reference: ChEMBL document CHEMBL1156948, “Statistical molecular design of a focused salicylidene acylhydrazide library and multivariate QSAR of inhibition of type III secretion in the Gram-negative bacterium Yersinia” (Bioorg Med Chem, 2010)
